Assay results published in paper PMC3167688 (Nuclear medicine and biology, 2009).

Assays:
tumor xenografts = conditions: cited from earlier work
[1] = Baboon arterial plasma analysis of unmetabolized radiotracer during PET; type: in vivo
HDAC = conditions: cited from earlier work
[2] = test system: Histone Deacetylase in the baboon brain; experiment: Baboon brain PET imaging with graphical analysis; type: in vivo; conditions: for average reduction in Vd of [^18F]FAHA: comparison of 0.5 and 0.25 mg/kg
[3] = cited from earlier work
Log D = type: physicochemical
[4] = Compartment modelling of [^18F]FAC uptake in baboon brain; type: in vivo; conditions: one animal; fixed for all four studies
Summary of the method: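 Two baboons. Arterial blood was sampled every 5 s for 2 min, then at longer intervals, centrifuged, and plasma counted. Brain time-activity curves from studies with the injected labelled metabolite were fitted with one- and two-compartment models. Fitted rate constants were fixed across studies to estimate metabolite brain uptake from peripheral radiotracer metabolism, using the metabolite fraction of arterial plasma input.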

plasma proteins = experiment: Plasma protein binding; type: in vitro ADME
[5] = Stability of [^18F]FAHA in medium alone; type: in vitro ADME; conditions: incubated in medium alone; no detection of [^18F]FAC
[6] = In vitro whole blood and plasma incubation, radio-TLC; type: in vitro ADME, baboon
Summary of the method: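 Arterial whole blood or plasma (0.5 ml) came from one baboon 1 h after HDAC-inhibitor pretreatment (0.25 mg/kg), just before radiotracer dosing. Radiotracer was added at room temperature. Percent intact radiotracer was measured by radio-TLC after 10, 20 and 30 min.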

Plasma protein binding = type: in vitro ADME; conditions: plasma

SMILES: O=C(CCCCCCC(=O)Nc1ccccc1)NO [SAHA, suberanilohydroxamic acid]
- effect on [^18F]FAHA radiotracer uptake (tumor xenografts; rodent tumor xenograft study): inhibit radiotracer uptake
- effect on rate of metabolism of [^18F]FAHA in baboon plasma ([1]; SAHA 0.25, 0.5, 1.0 mg/kg iv, dose dependent manner): decrease the rate of metabolism
- effect on [^18F]FAHA radiotracer uptake (HDAC; rat brain study): inhibit radiotracer uptake
- average % reduction in Vd of [^18F]FAHA ([2]; 0.25 mg/kg, Brooke): 12 ± 12%
- average % reduction in Vd of [^18F]FAHA ([2]; 0.25 mg/kg, Lulu): 25 ± 8%
- average reduction in Vd of [^18F]FAHA ([2]; 0.25 mg/kg): 25± 5%
- average reduction in Vd of [^18F]FAHA ([2]; 0.5 mg/kg): 30± 9%
- average % reduction in Vd of [^18F]FAHA ([2]; 1 mg/kg, Brooke, averaged over all 6 ROIs (excluding global)): 43 ± 7%
- average % reduction in Vd of [^18F]FAHA ([2]; 1 mg/kg, Lulu, averaged over all 6 ROIs (excluding global)): 52 ± 8%
- clinical doses well tolerated [3]: > 5 mg/kg

SMILES: O=C(O)C[18F] [[^18F]FAC, [^18F]fluoroacetate]
- logD (Log D): 0.70
- K1 (2 compartment model, brain uptake of metabolite) [4]: 0.018 ml/min/cc
- k2 (2 compartment model) [4]: 0.04 min⁻¹
- k3 (2 compartment model) [4]: 0.008 min⁻¹
- k4 (2 compartment model) [4]: .003 min⁻¹
- % of activity unbound to plasma proteins (plasma proteins): 57.2%

SMILES: O=C(C[18F])NCCCCCC(=O)Nc1ccccc1 [[^18F]FAHA, 6-([^18F]fluoroacetamido)-1-hexanoicanilide]
- tumor to muscle ratios (tumor xenografts; between 30–60 min post-injection): 2.2–2.4
- peak uptake in tumor xenografts (tumor xenografts; peak at 30 min, rats implanted with carcinoma cells): 0.43 %ID/g
- % Unmetabolized [^18F]FAHA in baboon plasma ([1]; animal 1, Baseline, 1min after bolus injection): 45%
- % Unmetabolized [^18F]FAHA in baboon plasma ([1]; animal 1, Baseline, 5min): 2%
- % Unmetabolized [^18F]FAHA in baboon plasma ([1]; animal 1, Baseline, 10min): 1%
- % Unmetabolized [^18F]FAHA in baboon plasma ([1]; animal 1, SAHA 0.25mg/kg iv 1 hour before, 1min): 84%
- % Unmetabolized [^18F]FAHA in baboon plasma ([1]; animal 1, SAHA 0.25mg/kg iv 1 hour before, 2min): 35%
- % Unmetabolized [^18F]FAHA in baboon plasma ([1]; animal 1, SAHA 0.25mg/kg iv 1 hour before, 5min): 10%
- % Unmetabolized [^18F]FAHA in baboon plasma ([1]; animal 1, SAHA 0.25mg/kg iv 1 hour before, 10min): 6%
- % Unmetabolized [^18F]FAHA in baboon plasma ([1]; animal 1, SAHA 0.5mg/kg iv 1 hour before, 1min): 78%
- % Unmetabolized [^18F]FAHA in baboon plasma ([1]; animal 1, SAHA 0.5mg/kg iv 1 hour before, 2min): 39%
- % Unmetabolized [^18F]FAHA in baboon plasma ([1]; animal 1, SAHA 0.5mg/kg iv 1 hour before, 5min): 14%
- % Unmetabolized [^18F]FAHA in baboon plasma ([1]; animal 1, SAHA 0.5mg/kg iv 1 hour before, 10min): 7%
- % Unmetabolized [^18F]FAHA in baboon plasma ([1]; animal 1, SAHA 1.0mg/kg iv 1 hour before, 1min): 86%
- % Unmetabolized [^18F]FAHA in baboon plasma ([1]; animal 1, SAHA 1.0mg/kg iv 1 hour before, 2min): 34%
- % Unmetabolized [^18F]FAHA in baboon plasma ([1]; animal 1, SAHA 1.0mg/kg iv 1 hour before, 5min): 22%
- % Unmetabolized [^18F]FAHA in baboon plasma ([1]; animal 1, SAHA 1.0mg/kg iv 1 hour before, 10min): 10%
- % Unmetabolized [^18F]FAHA in baboon plasma ([1]; animal 2, Baseline, 1min): 52%
- % Unmetabolized [^18F]FAHA in baboon plasma ([1]; animal 2, Baseline, 2min): 6%
- % Unmetabolized [^18F]FAHA in baboon plasma ([1]; animal 2, Baseline, 5min): 2%
- % Unmetabolized [^18F]FAHA in baboon plasma ([1]; animal 2, Baseline, 10min): 1%
- % Unmetabolized [^18F]FAHA in baboon plasma ([1]; animal 2, SAHA 0.25mg/kg iv 1 hour before, 1min): 87%
- % Unmetabolized [^18F]FAHA in baboon plasma ([1]; animal 2, SAHA 0.25mg/kg iv 1 hour before, 2min): 49%
- % Unmetabolized [^18F]FAHA in baboon plasma ([1]; animal 2, SAHA 0.25mg/kg iv 1 hour before, 5min): 11%
- % Unmetabolized [^18F]FAHA in baboon plasma ([1]; animal 2, SAHA 0.25mg/kg iv 1 hour before, 10min): 5%
- % Unmetabolized [^18F]FAHA in baboon plasma ([1]; animal 2, SAHA 0.5mg/kg iv 1 hour before, 1min): 78%
- % Unmetabolized [^18F]FAHA in baboon plasma ([1]; animal 2, SAHA 0.5mg/kg iv 1 hour before, 2min): 50%
- % Unmetabolized [^18F]FAHA in baboon plasma ([1]; animal 2, SAHA 0.5mg/kg iv 1 hour before, 5min): 14%
- % Unmetabolized [^18F]FAHA in baboon plasma ([1]; animal 2, SAHA 0.5mg/kg iv 1 hour before, 10min): 6%
- % Unmetabolized [^18F]FAHA in baboon plasma ([1]; animal 2, SAHA 1.0mg/kg iv 1 hour before, 1min): 85%
- % Unmetabolized [^18F]FAHA in baboon plasma ([1]; animal 2, SAHA 1.0mg/kg iv 1 hour before, 5min): 26%
- % Unmetabolized [^18F]FAHA in baboon plasma ([1]; animal 2, SAHA 1.0mg/kg iv 1 hour before, 10min): 20%
- stability in medium alone [5]: stable up to 2 h
- % Unmetabolized [^18F]FAHA after incubation in vitro (radio-TLC) ([6]; Blood-post (1h after SAHA administration, 0.25 mg/kg), time 10): 16%
- % Unmetabolized [^18F]FAHA after incubation in vitro (radio-TLC) ([6]; Blood-post, time 20): 0%
- % Unmetabolized [^18F]FAHA after incubation in vitro (radio-TLC) ([6]; Blood-post, time 30): 0%
- % Unmetabolized [^18F]FAHA after incubation in vitro (radio-TLC) ([6]; Blood-pre (before SAHA pretreatment), time 10, room temperature): 13%
- % Unmetabolized [^18F]FAHA after incubation in vitro (radio-TLC) ([6]; Blood-pre, time 20): 0%
- % Unmetabolized [^18F]FAHA after incubation in vitro (radio-TLC) ([6]; Blood-pre, time 30): 0%
- % Unmetabolized [^18F]FAHA after incubation in vitro (radio-TLC) ([6]; Plasma-post (1h after SAHA administration), time 10): 96%
- % Unmetabolized [^18F]FAHA after incubation in vitro (radio-TLC) ([6]; Plasma-post, time 20): 96%
- % Unmetabolized [^18F]FAHA after incubation in vitro (radio-TLC) ([6]; Plasma-post, time 30): 94%
- % Unmetabolized [^18F]FAHA after incubation in vitro (radio-TLC) ([6]; Plasma-pre (before SAHA pretreatment), time 10): 98%
- % Unmetabolized [^18F]FAHA after incubation in vitro (radio-TLC) ([6]; Plasma-pre, time 20): 94%
- % Unmetabolized [^18F]FAHA after incubation in vitro (radio-TLC) ([6]; Plasma-pre, time 30): 94%
- peak uptake in rat brain (HDAC): 0.44 % ID/g
- peak brain uptake relative to [^18F]FAC ([2]; TACs in the same baboon): more than five times greater
- fraction unbound (Plasma protein binding): 0.539 ± 0.0176
